# Assay results: ChEMBL document CHEMBL1127464, “Inhibitors of HIV-1 proteinase containing 2-heterosubstituted 4-amino-3-hydroxy-5-phenylpentanoic acid: synthesis, enzyme inhibition, and antiviral activity” (J Med Chem, 1994)
# Experiments:
# [1] = system: Human immunodeficiency virus 1; experiment: Antiviral activity by observing cytopathic effect induced by HIV-1 strain IIIB in de novo infected MT-4 cells; format: functional, organism-based; conditions: Human immunodeficiency virus 1, MT4
# [2] = biological target: T1, Renin (Homo sapiens, UniProt P00797); experiment: Selectivity for their inhibitory potency against human renin
# T1 sequence (P00797 whole entry): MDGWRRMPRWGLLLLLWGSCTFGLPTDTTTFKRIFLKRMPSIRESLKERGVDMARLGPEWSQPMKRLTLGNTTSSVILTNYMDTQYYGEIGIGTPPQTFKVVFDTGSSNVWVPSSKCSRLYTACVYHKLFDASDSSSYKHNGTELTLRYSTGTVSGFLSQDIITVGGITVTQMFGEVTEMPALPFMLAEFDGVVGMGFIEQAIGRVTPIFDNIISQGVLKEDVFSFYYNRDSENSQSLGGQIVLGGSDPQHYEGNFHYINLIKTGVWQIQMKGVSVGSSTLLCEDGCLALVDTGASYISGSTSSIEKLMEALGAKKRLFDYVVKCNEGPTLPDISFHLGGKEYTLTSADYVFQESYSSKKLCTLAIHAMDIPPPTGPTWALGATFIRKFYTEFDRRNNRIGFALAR
# [3] = system: MT4; experiment: Antiviral activity by analysis of p26 antigen concentration for HIV-2 strain EHO, replication in MT-4 cells; format: functional, cell-based; conditions: Homo sapiens
# [4] = biological target: T2, Cathepsin D (Homo sapiens, UniProt P07339); experiment: (§1) Selectivity for their inhibitory potency against human cathepsin D.
# [5] = biological target: Pepsin A (Sus scrofa, UniProt P00791); experiment: Selectivity for their inhibitory potency against porcine pepsin
# Procedure, shortened: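 Porcine pepsin assayed in 0.1 M glycine–HCl, pH 2.0, with 0.5% hemoglobin substrate and [14C]methylhemoglobin tracer.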
# [6] = biological target: Human immunodeficiency virus type 1 protease (Human immunodeficiency virus 1, UniProt Q72874); experiment: Inhibitory constant against HIV-1 protease
# Procedure, shortened: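 HIV-1 proteinase expressed in E. coli JM 105 and purified to homogeneity. Initial rates were taken from the absorbance decrease at 298 nm. IC50 came from a fit of the initial velocities. Ki was derived from IC50 accounting for enzyme, substrate and Km. Mean of two determinations.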
# [7] = system: MT4; experiment: Antiviral activity by analysis of p24 antigen concentration for HIV-1 strain IIIB in de novo infected MT-4 cells; format: functional, cell-based; conditions: Homo sapiens
# [8] = biological target: T2, Cathepsin D; experiment: as §1; format: functional
# Chain of Pepsin A (P00791 whole entry): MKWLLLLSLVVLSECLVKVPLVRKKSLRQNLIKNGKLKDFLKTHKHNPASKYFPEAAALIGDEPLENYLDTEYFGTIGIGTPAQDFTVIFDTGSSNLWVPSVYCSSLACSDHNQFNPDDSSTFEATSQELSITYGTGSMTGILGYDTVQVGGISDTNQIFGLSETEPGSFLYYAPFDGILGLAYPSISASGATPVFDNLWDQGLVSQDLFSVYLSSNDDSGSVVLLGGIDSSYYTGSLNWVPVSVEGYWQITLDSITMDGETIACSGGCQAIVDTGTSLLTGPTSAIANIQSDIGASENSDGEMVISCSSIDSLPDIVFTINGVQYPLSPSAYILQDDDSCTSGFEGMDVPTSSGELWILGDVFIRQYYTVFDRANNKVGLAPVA
# T2 sequence (P07339 65-162 limits assumed): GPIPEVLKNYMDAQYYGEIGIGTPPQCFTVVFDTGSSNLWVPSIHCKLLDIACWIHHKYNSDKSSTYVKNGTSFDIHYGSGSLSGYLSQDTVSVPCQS
# T2 sequence (P07339 169-412 limits assumed): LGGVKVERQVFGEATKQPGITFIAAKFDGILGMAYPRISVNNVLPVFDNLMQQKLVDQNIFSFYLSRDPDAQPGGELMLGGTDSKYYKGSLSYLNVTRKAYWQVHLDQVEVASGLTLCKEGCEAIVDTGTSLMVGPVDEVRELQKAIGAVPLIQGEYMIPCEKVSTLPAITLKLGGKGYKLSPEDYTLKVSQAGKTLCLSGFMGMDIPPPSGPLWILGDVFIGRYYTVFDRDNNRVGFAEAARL
SMILES,IC50 [1] [µM],IC50 [2] [µM],IC50 [3] [µM],IC50 [4] [µM],IC50 [5] [µM],Ki [6] [µM],IC50 [7] [µM],IC50 [8] [µM]
COc1ccc(CN[C@@H](C(=O)N[C@H](C(=O)NCc2nc3ccccc3[nH]2)C(C)C)[C@H](O)[C@H](Cc2ccccc2)NC(=O)[C@@H](NC(=O)OCc2ccccc2)C(C)C)cc1,0.025,> 10,0.46,0.38,> 10,0.0034,0.0097,
COc1ccc(CN[C@@H](C(=O)N[C@H](C(=O)NCc2nc3ccccc3[nH]2)C(C)C)[C@H](O)[C@H](Cc2ccccc2)NC(=O)[C@@H](NC(=O)OCc2ccccc2)C(C)(C)C)cc1,0.014,> 10,0.385,1,> 10,0.0046,0.0054,
CC(C)[C@H](NC(=O)[C@H](NCc1ccccc1)[C@H](O)[C@H](Cc1ccccc1)NC(=O)[C@@H](NC(=O)OCc1ccccc1)C(C)(C)C)C(=O)NCc1ccccc1,0.32,> 10,1.4,0.06,> 10,0.0092,0.093,
CC(C)[C@H](NC(=O)[C@H](NCc1ccc(Cl)cc1)[C@H](O)[C@H](Cc1ccccc1)NC(=O)[C@@H](NC(=O)OCc1ccccc1)C(C)(C)C)C(=O)NCc1nc2ccccc2[nH]1,0.034,> 10,0.24,1.8,> 10,0.0075,0.0113,
COc1ccc(CN[C@@H](C(=O)N[C@H](C(=O)NCc2ccccc2)C(C)C)[C@H](O)[C@H](Cc2ccccc2)NC(=O)[C@@H](NC(=O)OCc2ccccc2)C(C)C)cc1,0.32,> 10,0.81,0.11,> 10,0.0074,0.132,
COc1ccc(CN[C@@H](C(=O)N[C@H](C(=O)NCc2nc3ccccc3[nH]2)C(C)C)[C@H](O)[C@H](Cc2ccccc2)NC(=O)[C@@H](NC(=O)C(C)Oc2ccccc2)C(C)(C)C)cc1 (stereo not given in full),0.038,> 10,0.47,2,> 10,0.006,0.0079,
CC(C)[C@H](NC(=O)OCc1ccccc1)C(=O)N[C@@H](Cc1ccccc1)[C@@H](O)[C@@H](NCc1ccccc1)C(=O)N[C@H](C(=O)NCc1ccccc1)C(C)C,0.58,> 10,> 3,,> 10,0.0061,0.315,0.035
COc1ccc(CN[C@@H](C(=O)N[C@H](C(=O)NCc2nc3ccccc3[nH]2)C(C)C)[C@H](O)[C@H](Cc2ccccc2)NC(=O)[C@@H](NC(=O)CCc2ccc(O)cc2)C(C)(C)C)cc1,0.096,> 10,,> 10,> 10,0.013,0.021,
